In paper PMC6465157 (Chemical research in toxicology, 2019):
Where two headings read alike, the source gives them in different places.

Columns and labels:
[1] = assay type: in vivo, mice
Summary of the method: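 Whole blood was taken 1 to 48 h after a single oral gavage (6.63 mg/kg in corn oil). Hydroxylated metabolites were methylated, and all analytes were run by GC with 63Ni-µECD on an SPB-1 column (60 m × 250 µm × 0.25 µm). The oven ran from 100 °C to 280 °C; injector was 280 °C, detector 300 °C, helium 1.0 mL/min. A PCB congener internal standard served as volume corrector.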

[2] = assay type: in vivo, mice; remark: listed apart in the source
Summary of the method: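 Blood extracts were dried under nitrogen. Headspace was sampled by SPME with a 100 µm PDMS fiber for 60 min at 60 °C, then desorbed in the injector for 5 min. Atropisomers were separated by GC-µECD with injector and detector at 250 °C and helium at 3.0 mL/min. The parent was measured on Chirasil-Dex at all time points from 1 to 48 h. Hydroxylated metabolites were measured at 5 h only, on Chirasil-Dex or CycloSil-B columns. Enantiomeric fractions were reported, n = 3–6.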

[3] = prior study, 30 mg/kg body weight, cited from earlier work
mice = assay: Daily animal welfare-assessments of exposed mice; assay type: in vivo; conditions: 6.63 mg/kg body weight in corn oil by oral gavage, up to 48 h
Summary of the method: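 Male and female mice (8 weeks ± 2 days) with liver-specific cpr deletion and congenic wild-type mice were housed at 22 ± 2 °C on a 12 h light-dark cycle with diet and water ad libitum. They were randomised to a single gavage of test compound (6.63 mg/kg; 18.4 µmol/kg) in corn oil (10 mL/kg) or to corn oil alone. Lab personnel assessed welfare daily.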

[4] = 5 h time point, all four exposure groups (M-KO, M-WT, F-KO, F-WT)
[5] = 5 h time point, all exposure groups

Oc1cc(Cl)c(Cl)c(-c2c(Cl)ccc(Cl)c2Cl)c1Cl [5–136, 2,2′,3,3′,6,6′-hexachlorobiphenyl-5-ol]
Detection in whole blood [1, 4]: detected

Oc1c(Cl)cc(Cl)c(-c2c(Cl)ccc(Cl)c2Cl)c1Cl [3–150, 2,2′,3′,4,6,6′-Hexachlorobiphenyl-3-ol]
Detection in whole blood [1, 4]: detected

Oc1cc(Cl)c(Cl)c(-c2c(Cl)ccc(Cl)c2Cl)c1Cl [E1-5–136]
Atropisomeric enrichment in whole blood [2, 5]: enriched

Clc1ccc(Cl)c(-c2c(Cl)ccc(Cl)c2Cl)c1Cl [E2-(+)-PCB 136]
Atropisomeric enrichment in whole blood ([2]; all samples, 1 to 48 h, male and female KO and WT mice): enriched

Oc1c(O)c(Cl)c(-c2c(Cl)ccc(Cl)c2Cl)c(Cl)c1Cl [4,5–136, 4,5-dihydroxy-2,2′,3,3′,6,6′-hexachlorobiphenyl]
Detection in whole blood [1, 4]: detected

Oc1cc(Cl)c(-c2c(Cl)ccc(Cl)c2Cl)c(Cl)c1Cl [E2-4–136]
Atropisomeric enrichment in whole blood [2, 5]: enriched

Oc1cc(Cl)c(-c2c(Cl)ccc(Cl)c2Cl)c(Cl)c1Cl [4–136, 2,2′,3,3′,6,6′-hexachlorobiphenyl-4-ol]
Detection in whole blood [1, 4]: detected

Clc1ccc(Cl)c(-c2c(Cl)ccc(Cl)c2Cl)c1Cl [PCB 136, 2,2’,3,3’,6,6’-hexachlorobiphenyl]
Detection in whole blood ([1]; all time points investigated (1 to 48 h), oral racemic PCB 136 6.63 mg/kg): detected | Enantiomeric fraction (EF) of PCB 136 ([3]; F-WT mice): 0.63 ± 0.06 | Enantiomeric fraction (EF) of PCB 136 ([3]; M-WT mice (so in the source)): 0.66 ± 0.03 | Adverse outcomes in daily animal welfare-assessments (mice): no adverse outcomes were observed
